≈ marks a conversion by molar mass, not a printed value. Calls of active or inactive are those of the source.

As usually defined, the MIC90 is an inhibitory concentration at the 90% level, which refers to growth in some studies and to a panel of isolates in others. Lower therefore signals greater potency. The half-life is the time needed for the level to fall by half in the phase considered. A higher half-life goes with slow loss. In general, AUC(0-inf) refers to total exposure, with the tail of the curve extrapolated. Higher therefore signals more exposure. The Tmax is the time from dosing to the highest level. The Cmax is the highest concentration seen after dosing.

For data set [1], the system named is Mycobacterium tuberculosis. The data set can be described thus: Antitubercular activity against drug-sensitive Mycobacterium tuberculosis H37Rv ATCC 27294 measured after 7 days by microplate alamar blue assay. To be noted: for MIC90: H37Rv ATCC 27294, 168 h. It counts as functional. Put shortly:
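Microplate Alamar Blue Assay against strain H37Rv ATCC27294. MIC is the lowest concentration giving more than 90% reduction in fluorescence relative to the mean of replicate bacterium-only controls.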

The subject of data set [2] is Mus musculus. The data set can be described thus: Acute toxicity in mouse assessed as survival at 500 mg/kg, po administered as single dose measured for 7 days. The note with it: in vivo, 168 h. It counts as organism-based.
Data set [3] is described as follows: Half life in mouse at 50 mg/kg, po administered as single dose. To be noted: in vivo. It counts as ADME, organism-based. The procedure, abridged: (§1)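 Mice (n = 3) received one oral 50 mg/kg dose; plasma levels were followed to derive T1/2 (h), Tmax (h), Cmax (ng/mL) and AUC0-∞ (h·ng/mL).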
A short description of data set [4]: AUC (0 to infinity) in mouse at 50 mg/kg, po administered as single dose. The note with it: in vivo. It counts as ADME, organism-based. Details: dose 50 mg/kg, route oral, time infinity. Put shortly: as §1
A short description of data set [5]: Tmax in mouse at 50 mg/kg, po administered as single dose. It counts as ADME, organism-based. To be noted: in vivo. The procedure, abridged:
as §1

Data set [6] is described as follows: Cmax in mouse at 50 mg/kg, po administered as single dose. It counts as ADME, organism-based. Details: dose 50 mg/kg, route oral. To be noted: in vivo. The procedure, abridged: as §1

The compound `O=C(NCc1ccc(N2CC3CCCCC3C2)cc1)c1cc([N+](=O)[O-])cc([N+](=O)[O-])c1` (stereo not drawn) gave an MIC90 in data set [1] of 0.0625 µg/mL (≈ 0.147 µM). Further, the Activity entry in data set [2] is given as “Non-Toxic”.

In the case of `NNC(=O)c1ccncc1` [ISONIAZID], the MIC90 in data set [1] stood at 0.0781 µg/mL (≈ 0.569 µM).

Turning to `O=C(NCc1ccc(N2CCOCC2)cc1)c1cc([N+](=O)[O-])cc([N+](=O)[O-])c1`, the MIC90 in data set [1] was over 8 µg/mL.

In turn, `O=C(NCc1ccc(N2CCOCC2)cc1)c1cc([N+](=O)[O-])cc(C(F)(F)F)c1` registered an MIC90 in data set [1] of over 8 µg/mL.

`O=c1nc(N2CCN(CC3CCCCC3)CC2)sc2c([N+](=O)[O-])cc(C(F)(F)F)cc12` [MACOZINONE] had an MIC90 in data set [1] of 0.0625 µg/mL (≈ 0.137 µM).

In the case of `O=C(NCc1ccc(N2CCC(C(F)(F)F)CC2)cc1)c1cc([N+](=O)[O-])cc(C(F)(F)F)c1`, the MIC90 in data set [1] was 0.0625 µg/mL (≈ 0.131 µM).

As for `O=C(NCCN1CCN(CC2CCCCC2)CC1)c1cc([N+](=O)[O-])cc(C(F)(F)F)c1`, the MIC90 in data set [1] was in the range of 0.0781 to 4 µg/mL (≈ 0.177 to 9.04 µM).

For the compound `O=C(NCc1ccc(N2CCN(c3ccc(F)cc3)CC2)cc1)c1cc([N+](=O)[O-])cc(C(F)(F)F)c1`, the MIC90 in data set [1] turned out to be 0.5 µg/mL (≈ 0.995 µM).

Consider `CO[C@H]1/C=C/O[C@@]2(C)Oc3c(C)c(O)c4c(O)c(c(/C=N/N5CCN(C)CC5)c(O)c4c3C2=O)NC(=O)/C(C)=C\C=C\[C@H](C)[C@H](O)[C@@H](C)[C@@H](O)[C@@H](C)[C@H](OC(C)=O)[C@@H]1C` [RIFAMPIN], for which the MIC90 in data set [1] worked out at 0.0781 µg/mL (≈ 0.0949 µM).

`O=C(NCc1ccc(N2CCSCC2)cc1)c1cc([N+](=O)[O-])cc([N+](=O)[O-])c1` had a half-life in data set [3] of 3.3 h. This compound also had an MIC90 in data set [1] of 0.0625 µg/mL (≈ 0.155 µM). In data set [4], this compound showed an AUC(0-inf) of 41.1 ng·h/mL. Moreover, the Tmax in data set [5] turned out to be 2.75 h. Besides, in data set [6], the Cmax was 19 ng/mL. Moreover, the Activity result in data set [2] is given as “Non-Toxic”.

Take `O=C(NCc1ccc(N2CCN(c3ccccn3)CC2)cc1)c1cc([N+](=O)[O-])cc(C(F)(F)F)c1`: the MIC90 in data set [1] amounted to 1 µg/mL (≈ 2.06 µM).

`O=C(NCc1ccc(N2CCC(Oc3ccc(OC(F)(F)F)cc3)CC2)cc1)c1cc([N+](=O)[O-])cc(C(F)(F)F)c1` gave an MIC90 in data set [1] of 2 µg/mL (≈ 3.43 µM).

In data set [1], `O=C(NCc1ccc(N2CCCCC2)cc1)c1cc([N+](=O)[O-])cc([N+](=O)[O-])c1` showed an MIC90 of 2 µg/mL (≈ 5.2 µM).

Regarding `O=C(NCc1ccc(N2CCCCC2)cc1)c1cc([N+](=O)[O-])cc(C(F)(F)F)c1`, the MIC90 in data set [1] came out at 0.25 µg/mL (≈ 0.614 µM).

`O=C(NCc1ccc(N2CCN(c3ccccn3)CC2)cc1)c1cc([N+](=O)[O-])cc([N+](=O)[O-])c1` returned an MIC90 in data set [1] of 1 µg/mL (≈ 2.16 µM).

In turn, `O=C(NCc1ccc(N2CC3CCCCC3C2)cc1)c1cc([N+](=O)[O-])cc(C(F)(F)F)c1` (stereo not drawn) gave an MIC90 in data set [1] of 0.5 µg/mL (≈ 1.12 µM).

Compound `CC(C)N1CCN(c2ccc(CNC(=O)c3cc([N+](=O)[O-])cc(C(F)(F)F)c3)cc2)CC1` showed an MIC90 in data set [1] of 8 µg/mL (≈ 17.8 µM).

Turning to `O=C(NCc1ccc(N2CCC(Oc3ccc(OC(F)(F)F)cc3)CC2)cc1)c1cc([N+](=O)[O-])cc([N+](=O)[O-])c1`, the MIC90 in data set [1] was 0.5 µg/mL (≈ 0.892 µM).

In data set [1], `CN1CCN(c2ccc(CNC(=O)c3cc([N+](=O)[O-])cc([N+](=O)[O-])c3)cc2)CC1` returned an MIC90 of 4 µg/mL (≈ 10 µM).

As to `O=C(NCc1ccc(N2CCC(c3ccc(OC(F)(F)F)cc3)CC2)cc1)c1cc([N+](=O)[O-])cc(C(F)(F)F)c1`, the MIC90 in data set [1] is 0.5 µg/mL (≈ 0.881 µM).

On to `COc1ccc(OCCNC(=O)c2cc([N+](=O)[O-])cc(C(F)(F)F)c2)cc1`, for which, in data set [1], the MIC90 was 1 µg/mL (≈ 2.6 µM).

As to `O=C(NCCNc1ccc(Br)cc1)c1cc([N+](=O)[O-])cc(C(F)(F)F)c1`, the result in data set [1] was Active.

In data set [3], `O=C(NCc1ccc(N2CCC(C(F)(F)F)CC2)cc1)c1cc([N+](=O)[O-])cc([N+](=O)[O-])c1` had a half-life of 3.63 h. In data set [1], the MIC90 was 0.0625 µg/mL (≈ 0.138 µM). The AUC(0-inf) in data set [4] amounted to 5600 ng·h/mL. Also, the Tmax in data set [5] was 0.92 h. In data set [6], this compound showed a Cmax of 1720 ng/mL. The Activity result in data set [2] is reported as “Non-Toxic”.

Consider `O=C(NCCN1CCN(c2ccccc2)CC1)c1cc([N+](=O)[O-])cc(C(F)(F)F)c1`, for which, in data set [1], the result was Active.

`CN1CCN(c2ccc(CNC(=O)c3cc([N+](=O)[O-])cc(C(F)(F)F)c3)cc2)CC1` displayed an MIC90 in data set [1] of over 8 µg/mL.

Turning to `O=C(NCc1ccc(N2CCN(c3ccncc3)CC2)cc1)c1cc([N+](=O)[O-])cc(C(F)(F)F)c1`, in data set [1], the MIC90 came out at 8 µg/mL (≈ 16.5 µM).

With `O=C(NCc1ccc(N2CCSCC2)cc1)c1cc([N+](=O)[O-])cc(C(F)(F)F)c1`, the MIC90 in data set [1] turned out to be 0.125 µg/mL (≈ 0.294 µM).

In turn, `O=C(NCc1ccc(N2CCN(c3ccncc3)CC2)cc1)c1cc([N+](=O)[O-])cc([N+](=O)[O-])c1` registered an MIC90 in data set [1] of 2 µg/mL (≈ 4.32 µM).

Consider `O=C(NCc1ccc(N2CCN(c3ccc(F)cc3)CC2)cc1)c1cc([N+](=O)[O-])cc([N+](=O)[O-])c1`, for which the half-life in data set [3] was 13.6 h. The compound also yielded an MIC90 in data set [1] of 0.0625 µg/mL (≈ 0.13 µM). The AUC(0-inf) in data set [4] was 219 ng·h/mL. In addition, the Tmax in data set [5] was found to be 1.08 h. Besides, the Cmax in data set [6] stood at 15 ng/mL. Moreover, the Activity result in data set [2] is given as “Non-Toxic”.

Regarding `O=C(NCc1ccc(N2CCC(c3ccc(OC(F)(F)F)cc3)CC2)cc1)c1cc([N+](=O)[O-])cc([N+](=O)[O-])c1`, the half-life in data set [3] was 5.52 h. The compound further showed an MIC90 in data set [1] of 0.0625 µg/mL (≈ 0.115 µM). In data set [4], this compound came in with an AUC(0-inf) of 3260 ng·h/mL. Besides, the Tmax in data set [5] was found to be 0.83 h. The Cmax in data set [6] was 366 ng/mL. For the same compound, the Activity result in data set [2] is reported as “Non-Toxic”.

With `O=C(NCCNc1ccc([N+](=O)[O-])cc1)c1cc([N+](=O)[O-])cc(C(F)(F)F)c1`, the result in data set [1] was Active.

In the case of `CC(C)N1CCN(c2ccc(CNC(=O)c3cc([N+](=O)[O-])cc([N+](=O)[O-])c3)cc2)CC1`, the MIC90 in data set [1] stood at 4 µg/mL (≈ 9.36 µM).

The values are drawn from ChEMBL document CHEMBL4196125, “Identification of N-Benzyl 3,5-Dinitrobenzamides Derived from PBTZ169 as Antitubercular Agents” (ACS Med Chem Lett, 2018).
